A value given as a limit tells only on which side of the number the result lay.

Common to all, as to format: cell-based, human
The subject of series [1] is Phenion®FT skin tissues. Nature of the series: cytotoxicity in the skin comet assay. Summed up:
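Full-thickness tissues were cultured at the air–liquid interface (37°C, 5% CO₂). They were treated in triplicate with test compound ± APC in acetone (16 µl/cm²), either three times (48, 24 and 3 h) or once for 3 h. Afterwards, culture medium was kept at 4°C for adenylate kinase release. About 25% of each tissue was snap-frozen, homogenised in cold DPBS, heated (105°C, 5 min) and centrifuged; ATP was measured in the supernatant with a kit. Both measures were expressed relative to solvent control (100%).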

Series [2] has as its system Phenion®FT skin tissues. Nature of the series: 3D skin comet assay. The settings on record: for % tail DNA vs SC + APC: three treatments over 48 h in the presence of APC.
Series [3] concerns EpiDerm™ skin tissues. Briefly: reconstructed skin micronucleus.
Series [4] concerns Phenion®FT skin tissues. Nature of the series: DNA adduct formation by TLC 32P-postlabelling assay.
Series [5] relates to EpiDerm™ skin tissues. Nature of the series: skin comet assay in EpiDerm skin tissues. Particulars: single 3 h treatment, doses ≥2 µg/cm^2, keratinocytes, data not shown.
The test system of series [6] is EpiDerm™ skin tissues. Briefly: cytotoxicity in the RSMN assay. Summed up: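 Skin tissues received test compound topically in 10 µl (16 µl/cm²) acetone, two or three times at 24 h intervals, in triplicate alongside solvent controls. Tissues were washed in DPBS, then DPBS-EDTA, and trypsinised (0.25% trypsin–0.02% EDTA, 15 min, 37°C) into single-cell suspensions. Viable cell count came from AO/DAPI staining with an automated counter, and % BN from AO staining over 500 cells/tissue. Both were expressed relative to solvent control; excessive cytotoxicity was a 55 ± 5 % reduction.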

As to `CC(=O)Nc1ccc2c(c1)Cc1ccccc1-2` [2-AAF, 2-acetylaminofluorene], in the series with Phenion®FT skin tissues [1] (three treatments over 48 h with APC), the “dose that exceeded the % ATP cytotoxicity threshold” value was found to be 75 µg/cm^2. In addition, the “% tail DNA vs SC + APC” value in the series with Phenion®FT skin tissues [2] (fibroblasts, both experiments, all doses tested) is given as “significant increase in the % tail DNA”; in the series with Phenion®FT skin tissues [2] (keratinocytes, at 75 µg/cm^2), “only statistically significant in one experiment”. The “DNA damage in the RSMN assay (% MN-BN)” value in the series with EpiDerm™ skin tissues [3] (topical, three doses over 72 h, up to 96 µg/cm^2) is “did not significantly increase DNA damage”. The “MN formation (% MN-BN)” value in the series on EpiDerm™ skin tissues [3] (topical, two times over a 48-h period, doses up to 140 µg/cm^2, vs SC) is given as “did not result in a significant increase in MN formation”. Moreover, the “increase of adduct levels after multiple exposures over 48 h vs 3 h treatment” value in the series with Phenion®FT skin tissues [4] (multiple exposures over 48 h) is above 10 fold. For the same compound, the “2-AAF-derived DNA adducts” value in the series with Phenion®FT skin tissues [4] (single 3 h treatment, 50 and 150 µg/cm^2) is reported as “minimal, but detectable”. Moreover, the “DNA adduct level (RAL), up to” value with Phenion®FT skin tissues [4] (three treatments over 48 h) was ~ 10 adducts per 10^8 nucleotides. The “DNA adduct levels in the presence of APC” value with Phenion®FT skin tissues [4] (three-treatment protocol, 150 µg/cm^2, with APC) was “additional, but non-significant increase”.

For the compound `C[C@@]1(CO)[C@H](O)CC[C@@]2(C)[C@H]1CC[C@H]1C[C@@H]3C[C@@]12CC[C@]3(O)CO` [APC, aphidicolin], in the series on Phenion®FT skin tissues [2] (APC alone, 5 µg/ml in medium 4 h before end of incubation), the “DNA damage (% tail DNA) vs SC group alone” value was “small non-significant increase in DNA damage”.

As to `CC(=O)N(O)c1ccc2c(c1)Cc1ccccc1-2` [N-OH-2-AAF, N-hydroxy-2-acetylaminofluorene], in the series with Phenion®FT skin tissues [2] (single 3 h treatment, 4 µg/cm^2, keratinocytes and fibroblasts), the “% tail DNA” value was “significantly increased the % tail DNA”. Moreover, in the series on Phenion®FT skin tissues [2] (single 3 h treatment, 1 and 4 µg/cm^2, both cell types), the “DNA damage (% tail DNA) in the presence of APC vs compound alone” value is recorded as “further amplified”. Also, the “DNA damage in the skin comet assay” value in the series with EpiDerm™ skin tissues [5] was “highly significant dose-dependent increase in DNA damage”. Also, the “dose that exceeded the cytotoxicity threshold by % BN” value with EpiDerm™ skin tissues [6] (two or three treatments over 48 h or 72 h) is on record as 0.8 µg/cm^2. Further, the “DNA damage in the RSMN assay (% MN-BN)” value in the series with EpiDerm™ skin tissues [3] (three treatments over 72 h, doses up to 0.8 µg/cm^2) was “did not cause a significant increase in DNA damage”; in the series on EpiDerm™ skin tissues [3] (two treatments over 48 h, doses up to 0.8 µg/cm^2), “did not cause a significant increase in DNA damage”.

In the case of `ONc1ccc2c(c1)Cc1ccccc1-2` [N-OH-2-AF, N-hydroxy-2-aminofluorene], the “cytotoxicity (% AK, % ATP)” value in the series with Phenion®FT skin tissues [1] (single 3 h treatment in the presence of APC) is “absence of excessive cytotoxicity”. In the series with Phenion®FT skin tissues [2] (single 3 h treatment), the “potency in the skin comet assay compared with N-OH-2-AAF” value was “more potent”. Besides, in the series on Phenion®FT skin tissues [2] (single 3 h treatment, 1 µg/cm^2, keratinocytes and fibroblasts), the “near maximal level of DNA damage” value was 60–80 % tail DNA. Also, the “DNA damage (% tail DNA) in the presence of APC” value in the series on Phenion®FT skin tissues [2] (single 3 h treatment, all three doses, both cell types) was “further amplified and reached near maximal levels”. In addition, the “DNA damage (% tail DNA)” value with Phenion®FT skin tissues [2] (single 3 h treatment, doses of 0.25–4 µg/cm^2, keratinocytes and fibroblasts) is on record as “robust, dose-responsive increase in DNA damage”. For the same compound, the “cytotoxicity by % VCC” value in the series with EpiDerm™ skin tissues [6] (three treatments over 72 h, highest dose 1.3 µg/cm^2) is “approached the cytotoxicity threshold for % VCC at the highest dose”. Also, the “micronuclei in the RSMN assay (% MN-BN)” value in the series with EpiDerm™ skin tissues [3] (three treatments over 72 h, at the two highest doses 0.85 and 1.3 µg/cm^2, P < 0.01) is “significant change in micronuclei”. The “MN formation (% MN-BN)” value in the series with EpiDerm™ skin tissues [3] (two treatments over 48 h, up to 1.3 µg/cm^2) is listed as “did not significantly increase MN formation”. In the series with Phenion®FT skin tissues [4] (single 3 h treatment, 1 µg/cm^2), the “level of DNA adducts compared with N-OH-2-AAF at the same dose” value was “not significantly different”.

The values above are taken from article PMC8081378 (Mutagenesis, 2019).
